Here are results for 6 compounds from ChEMBL document CHEMBL1128383, “Potent, orally active, competitive N-methyl-D-aspartate (NMDA) receptor antagonists are substrates for a neutral amino acid uptake system in Chinese hamster ovary cells” (J Med Chem, 1995).

What is called ED50 is the dose that gives a 50% effect, or the effect in half of the subjects. In general, pIC50 refers to the IC50 on a negative log10 scale, so that one unit is a factor of ten. A higher pIC50 goes with a small IC50.

Data set [1] can be described thus: Therapeutic index(TI) expressed as ratio of ataxia ED50 to the MES ED50 was determined. The note with it: read-out: TI.
In data set [2] the test system is Mus musculus. Kind of data set: Maximal electroshock results in mice by iv administration of 3 mg/kg expressed as 50% effective dose. The class given is functional.
Data set [3] has as its target Glutamate NMDA receptor. Kind of data set: Inhibition of receptor binding affinity in rat brain synaptosomal membrane was determined by [3H]-CGP- 39653 as radioligand. The format is cell membranes. The method, boiled down:
(§1)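 Displacement of radioligand ([3H]glutamate, [3H]glycine or [3H]CGP 39653) from rat cortex synaptosomal membranes. IC50 values are means of at least two experiments, each run in triplicate.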

The target of data set [4] is Glutamate NMDA receptor. The experiment in a line: Inhibition of NMDA receptor binding affinity in rat brain synaptosomal membrane using [3H]glycine as radioligand. The format is cell membranes. In outline: as §1
For data set [5], the target named is Glutamate NMDA receptor. Kind of data set: Inhibition of NMDA receptor binding affinity in rat brain synaptosomal membrane using [3H]glutamate as radioligand. The format is cell membranes. In outline:
as §1

For data set [6], the species on record is Mus musculus. The experiment in a line: Potent oral activity in MES mice. The format is functional.
The target of data set [7] is Glutamate NMDA receptor. Kind of data set: Inhibition of receptor binding affinity in […] measured using LDH release. The method, boiled down: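 Neuronal cell-culture excitotoxicity assay. Cell death is induced by a 5 min application of 100 μM NMDA and read out as lactate dehydrogenase release. The value is the compound concentration needed to prevent cell death.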

The subject of data set [8] is Mus musculus. The experiment in a line: Maximal electroshock (MES) results in mice by iv administration of 10 mg/kg expressed as number of animals ataxia by total 5 animals tested after 2 hr was reported. The class given is functional. In outline:
(§2)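 Adult male CF-1 mice (18–24 g) dosed iv, mg/kg. At 15 min, 1 h and 2 h after dosing, a 60 Hz sinusoidal current (50 mA base to peak, 0.2 s) is applied through corneal electrodes smeared with electrolyte jelly. Protection means no tonic hindlimb extension. Ataxia is scored by inverted screen. Data are expressed as animals affected per animals tested, 5 per group.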
On the technique in general: In the maximal electroshock model the usual endpoint is tonic extension of the hind limbs.

Data set [9] has as its system Mus musculus. Kind of data set: Maximal electroshock (MES) results in mice by iv administration of 30 mg/kg expressed as number of animals ataxia by total 5 animals tested after 15 min was reported. The format is functional. In outline: as §2
Data set [10] relates to Mus musculus. The experiment in a line: Maximal electroshock (MES) results in mice by iv administration of 10 mg/kg expressed as number of animals protected by number of animals tested after 15 min was reported. The format is functional. In outline: as §2
The subject of data set [11] is Mus musculus. Kind of data set: Maximal electroshock (MES) results in mice by iv administration of 10 mg/kg expressed as number of animals protected by number of animals tested after 1 hr was reported. The format is functional. The method, boiled down: as §2
Data set [12] concerns Mus musculus. Kind of data set: Maximal electroshock (MES) results in mice by iv administration of 10 mg/kg expressed as number of animals ataxia by number of animals tested after 1 hr was reported. The class given is functional. In outline: as §2
Data set [13] has as its system Mus musculus. The experiment in a line: Maximal electroshock (MES) results in mice by iv administration of 30 mg/kg expressed as number of animals protected by total 5 animals tested after 2 hr was reported. The class given is functional. The method, boiled down:
as §2

Data set [14] has as its system Mus musculus. The experiment in a line: Maximal electroshock (MES) results in mice by iv administration of 30 mg/kg expressed as number of animals ataxia by total 5 animals tested after 2 hr was reported. The class given is functional. The method, boiled down:
as §2

The test system of data set [15] is Mus musculus. The experiment in a line: Maximal electroshock (MES) results in mice by iv administration of 30 mg/kg expressed as number of animals protected by total 5 animals tested after 15 min was reported. The class given is functional. In outline: as §2
Data set [16] relates to Mus musculus. Kind of data set: Maximal electroshock (MES) results in mice by iv administration of 30 mg/kg expressed as number of animals protected by total 5 animals tested after 1 hr was reported. The format is functional. The method, boiled down: as §2
For data set [17], the system named is Mus musculus. Kind of data set: Maximal electroshock (MES) results in mice by iv administration of 10 mg/kg expressed as number of animals protected by total 5 animals tested after 2 hr was reported. The format is functional. The method, boiled down:
as §2

Data set [18] deals with Mus musculus. The experiment in a line: Maximal electroshock (MES) results in mice by iv administration of 30 mg/kg expressed as number of animals ataxia by total 5 animals tested after 1 hr was reported. The format is functional. In outline: as §2
Data set [19] relates to Mus musculus. The experiment in a line: Maximal electroshock (MES) results in mice by iv administration of 10 mg/kg expressed as number of animals ataxia by number of animals tested after 15 min was reported. The class given is functional. The method, boiled down: as §2
Data set [20] addresses Glutamate NMDA receptor. The experiment in a line: Inhibition of NMDA receptor binding affinity in rat brain synaptosomal membrane by using [3H]glycine as radioligand. The class given is cell membranes. In outline: (§3)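 Displacement of the named radioligand from rat cortex synaptosomal membranes, following previously reported procedures. IC50 values are means of at least two experiments, each run in triplicate.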

Data set [21] addresses Glutamate NMDA receptor. Kind of data set: Inhibition of NMDA receptor binding affinity in rat brain synaptosomal membrane was determined by [3H]-CGP- 39653 as radioligand. The class given is cell membranes. The method, boiled down: as §3
Data set [22] concerns Mus musculus. Kind of data set: Maximal electroshock (MES) results in mice by iv administration of 10 mg/kg expressed as number of animals protected by total 5 animals tested after 1 hr was reported. The format is functional. The method, boiled down:
as §2

Data set [23] relates to Mus musculus. The experiment in a line: Maximal electroshock (MES) results in mice by iv administration of 10 mg/kg expressed as number of animals protected by total 5 animals tested after 15 min was reported. The class given is functional. The method, boiled down: as §2
Data set [24] has as its system Mus musculus. The experiment in a line: Maximal electroshock (MES) results in mice by iv administration of 10 mg/kg expressed as number of animals ataxia by total 5 animals tested after 15 min was reported. The class given is functional. The method, boiled down:
as §2

The test system of data set [25] is Mus musculus. Kind of data set: Maximal electroshock (MES) results in mice by iv administration of 10 mg/kg expressed as number of animals ataxia by total 5 animals tested after 1 hr was reported. The class given is functional. In outline: as §2
Data set [26] concerns Mus musculus. Kind of data set: Maximal electroshock (MES) results in mice by iv administration of 3 mg/kg expressed as number of animals protected by total 5 animals tested after 1 hr was reported. The format is functional. The method, boiled down:
as §2

The subject of data set [27] is Mus musculus. Kind of data set: Maximal electroshock (MES) results in mice by iv administration of 3 mg/kg expressed as number of animals with ataxia by total 5 animals tested after 1 hr was reported. The format is functional. The method, boiled down:
as §2

Data set [28] relates to Mus musculus. Kind of data set: Maximal electroshock (MES) results in mice by iv administration of 10 mg/kg expressed as number of animals with ataxia total 5 animals tested after 1 hr was reported. The class given is functional. The method, boiled down:
as §2

The subject of data set [29] is Mus musculus. Kind of data set: Maximal electroshock (MES) results in mice by iv administration of 10 mg/kg expressed as number of animals with ataxia total 5 animals tested after 2 hr was reported. The class given is functional. In outline:
as §2

For data set [30], the system named is Mus musculus. Kind of data set: Maximal electroshock (MES) results in mice by iv administration of 3 mg/kg expressed as number of animals protected by total 5 animals tested after 2 hr was reported. The format is functional. In outline: as §2
Data set [31] concerns Mus musculus. The experiment in a line: Maximal electroshock (MES) results in mice by iv administration of 3 mg/kg expressed as number of animals protected by total 5 animals tested after 15 min was reported. The class given is functional. In outline:
as §2

The test system of data set [32] is Mus musculus. The experiment in a line: Maximal electroshock (MES) results in mice by iv administration of 3 mg/kg expressed as number of animals with ataxia total 5 animals tested after 2 hr was reported. The class given is functional. In outline: as §2
Data set [33] relates to Mus musculus. The experiment in a line: Maximal electroshock (MES) results in mice by iv administration of 10 mg/kg expressed as number of animals with ataxia total 5 animals tested after 15 min was reported. The class given is functional. The method, boiled down:
as §2

Data set [34] has as its system Mus musculus. The experiment in a line: Maximal electroshock (MES) results in mice by iv administration of 3 mg/kg expressed as number of animals with ataxia by total 5 animals tested after 15 min was reported. The class given is functional. The method, boiled down: as §2

pIC50: −log10 of the molar value.

`N[C@@H](Cc1cc(CP(=O)(O)O)cc(-c2cccc3ccccc23)c1)C(=O)O`: in data set [1], the selectivity ratio turned out to be 2.28. Besides, the ED50 in data set [2] was 0.53 mg/kg; in data set [6] it was 5 mg/kg. Besides, the pIC50 is 8.22 in data set [3], 4.18 in data set [4], 7.82 in data set [5] and 7.30 in [7].
In the case of `N[C@H](Cc1cc(CP(=O)(O)O)cc(-c2ccc3ccccc3c2)c1)C(=O)O`, the figures for the pIC50 in [3] and in data set [5] were 6.23 and 6.19, respectively.
As for `N[C@H](Cc1cc(CP(=O)(O)O)cc(-c2cccc3ccccc23)c1)C(=O)O`, the Ataxia in [8] is 0; in data set [9] it was 1; in [12], 0; in [14], 0; in data set [18] it was 0; in data set [19], 0. In addition, the negative-log IC50 (pIC50) in [3] was 6.60; in [5], 6.49. Besides, the Protected was 0 in data set [10]; 0 in [11]; 5 in data set [13]; 3 in [15]; 3 in data set [16]; 1 in [17].
Take `O=C(O)C1CN(CCCP(=O)(O)O)CCN1` (configuration not stated): the figures for the pIC50 in data set [20], in [5] and in [21] were less than 3.70, 6.08 and 6.83, respectively. For the same compound, the selectivity ratio in data set [1] was determined as 2.21.
`N[C@H](Cc1cc(CP(=O)(O)O)cc(-c2ccccc2)c1)C(=O)O`: the Protected in [22], in data set [23] and in data set [17] was 0 in each case. Moreover, the Ataxia in data set [8], in data set [24] and in [25] was 0 in each case. The negative logarithm of the IC50 (pIC50) in data set [3] was 5.28; in data set [4] it was less than 3.70; in [5] it was 4.87.
For `N[C@@H](Cc1cc(CP(=O)(O)O)cc(-c2ccccc2)c1)C(=O)O`, the Protected in [26] was determined as 0; in data set [22] it was 4; in data set [23], 5; in data set [30], 1; in data set [31], 1; in data set [17], 3. Also, the pIC50 in data set [3] was 7.06; in data set [4], 3.65; in data set [5], 6.89; in data set [7], 6.00. For the same compound, the Ataxia in data set [27] amounted to 0; in data set [28] it was 1; in data set [29], 0; in data set [32], 0; in data set [33], 0; in [34], 0.
